High-throughput results deposited in PubChem by several laboratories.
This is a sample that favours compounds with a hit; in the whole collection about 6.6% have one here.
H69AR inhibit: blocks growth of human H69AR lung tumor cells. AID 598. H69AR lung tumor viability, ATP luminescence, 72 h; stronger effect = lower value. actives 6% (n = 85,000). viability, % at 10 µM;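 active = viability at or below 40%; inactive = viability above 40%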;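 note: multidrug resistant small cell line overexpressing MRP-1 efflux transporter; 100% = mean luminescence of untreated control wells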
Fibroblast inh: blocks proliferation of human lung fibroblasts. viability, % at 10 µM. LL 47 human lung fibroblast viability, ATP luminescence; stronger effect = lower value. actives 1.1% (n = 85,000);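 active = viability at or below 50% in the single dose screen; inactive = viability above 50%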;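 note: compound exposure lasted 72 h before the ATP readout; 100% = median luminescence of untreated cell-only wells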
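Test system: LL 47 human lung fibroblasts / Incubation: 72 h compound exposure at 37 °C after overnight plating / Technique: luminescent ATP detection, CellTiter-Glo / Compound dosing: 0.1% DMSO in all compound wells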
Jurkat tox 60K: cytotoxicity toward Jurkat cells | Jurkat E6.1 viability, ATP luminescence, 48 h | AID 463 | inhibition, % at 4 µM | actives 1.2% (n = 56,000);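 active = inhibition above the mean inhibition of all tested compounds plus 3 SD, cut at about 28% in these data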
HUVEC inhibit: inhibitors of human endothelial cell proliferation. actives 1.1% (n = 86,000). HUVEC proliferation, CellTiter-Glo luminescence, 72 h; stronger effect = lower value. viability, % at 10 µM (by protocol). AID 648;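 active = viability at or below 30%; inactive = viability above 30%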;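 note: 100% = median luminescence of DMSO-only cell control wells on each plate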
Starred values were filed as active, the others as inactive; . = no result given.

SMILES | H69AR inhibit | Fibroblast inh | Jurkat tox 60K | HUVEC inhibit
CCc1ccc(N2C(=O)c3sc4nnc(-c5ccccc5)c(=O)n4c3C2=O)cc1 | 30.3* | 60.8 | . | 81.0
COc1cc(C2C(C#N)=C(C)NC3=C2C(=O)c2ccccc23)cc(OC)c1OC (centres undefined) | . | . | 99.6* | .
Cc1cc2oc(=O)cc(CN3CCOCC3)c2cc1C | 79.2 | 97.4 | . | 96.1
O=[N+]([O-])c1cccnc1N1CCC(c2cc(-c3cccc(C(F)(F)F)c3)n[nH]2)CC1 | 34.0* | 100.8 | . | 3.7*
CCOc1cc(C(=O)N2CCN(c3ccc(C(C)=O)cc3)CC2)cc(OCC)c1OCC | 37.9* | 100.4 | -1.8 | 92.6
O=C(CCCN1CCOCC1)c1ccc2c(c1)OCCO2 | 94.0 | 102.2 | 6.3 | 99.4
Cc1cc(C)n(-c2nc3ccccc3c(=O)n2OCC(=O)OCc2ccccc2)n1 | 9.8* | 26.8* | 56.0* | 59.9
CCOc1cc(-c2c(C#N)c(N)nc3c2CCCC3C)ccc1O (centres undefined) | 31.1* | 95.7 | 1.8 | 76.1
FC(F)(F)c1ccc(N2CCN(c3ncnc4c3nnn4Cc3ccccc3)CC2)nc1 | 40.0* | 95.5 | 5.4 | 57.2
CCCCn1c(=N)n(CC(=O)c2ccco2)c2ccccc21 | 83.6 | 98.2 | . | 89.6
Clc1ccc(OCCCn2cncn2)cc1Cl | 103.5 | 104.4 | 3.0 | 96.0
CC(=O)Nc1ccc(S(=O)(=O)N2CCOCC2)cc1 | 94.7 | 112.9 | . | 103.0
COc1ccc2c(c1)C1CC(C)(NC(=O)C1C(=O)c1ccccc1)O2 (centres undefined) | 91.6 | 102.2 | 6.0 | 106.9
O=C(Nc1nc(-c2ccc(S(=O)(=O)N3CCCCCC3)cc2)cs1)c1ccccc1 | 45.4 | 105.2 | . | 83.7
O=c1[nH]c(=O)n([C@H]2C[C@H](O)[C@@H](CO)O2)cc1F | 14.7* | 79.9 | . | 62.0
C=CCn1c(=O)/c(=C/c2cc(OC)c(OC)c(OC)c2)s/c1=C(/C#N)c1nc2ccccc2n1C | 10.0* | 54.8 | . | 49.8
CCOC(=O)c1c(C)c(C(=O)NCCN2CCOCC2)c(C)n1CC | 102.8 | 106.3 | -0.3 | 89.7
Cc1ccc(C(C)C)cc1OCCOCCN1CCCC1 | 86.3 | 106.1 | . | 105.6
CS(=O)(=O)N1CCN(c2ccccc2NC(=O)c2ccc(-c3ccc(Br)cc3)o2)CC1 | 70.7 | 104.3 | . | 96.1
COc1ccc(NC(=O)C2=C(C)Nc3ncnn3C2c2ccccc2C(F)(F)F)c(OC)c1 (centres undefined) | 45.0 | 95.3 | -13.6 | 85.1
Cn1c(O)c(C(C#N)=C2N=c3ccccc3=N2)c2ccccc21 | 14.1* | 74.1 | . | 49.7
CCN(c1cccc(C)c1)S(=O)(=O)c1cnc[nH]1 | 97.5 | 105.4 | . | 96.4
CN1c2ccccc2C(C)(C)C12CC(CCl)=NO2 (centres undefined) | 4.5* | 95.8 | . | 90.1
CCN1CCN(c2nc(C)c3c(n2)CCCC3=O)CC1 | 100.7 | 100.5 | . | 90.0
Cn1c(=O)[nH]c(=O)c2c1nc(Br)n2CCCSc1nc2ccccc2o1 | 16.2* | 59.9 | 15.4 | 57.4
SMILES | H69AR inhibit | Fibroblast inh | Jurkat tox 60K | HUVEC inhibit
CCNS(=O)(=O)c1cc(OC)ccc1OC | 98.9 | 102.5 | . | 95.3
Cc1cc(C2=CC(C)(c3cc(C)oc3C)Nc3nc(C(F)(F)F)nn32)c(C)o1 (centres undefined) | 3.2* | 79.6 | 13.6 | 66.6
O=C(NCCCn1ccnc1)c1cc2nc(-c3ccc(Br)cc3)cc(C(F)(F)F)n2n1 | 4.2* | 93.6 | . | 56.7
O=S(=O)(NCCc1ccccn1)c1ccc(F)c(F)c1 | 98.6 | 104.0 | -1.9 | 105.4
c1ccc2c(c1)OCC(c1csc3ncnc(N4CCCC4)c13)O2 (centres undefined) | 67.8 | 101.3 | . | 97.9
Cc1ccc(S(=O)(=O)CCc2nc3ccccc3n2CCC#N)cc1 | 13.8* | 112.9 | . | 99.6
CN=C1CC(SC)=C1c1ccc(C)cc1 | 38.5* | 33.3* | . | 61.2
COc1ccc(NC(=S)NC(NC(=O)c2cccc(Cl)c2)C(Cl)(Cl)Cl)c([N+](=O)[O-])c1 (centres undefined) | 2.9* | 93.9 | . | 12.2*
CCOc1cc(-c2cc(-c3ccc(C)cc3)nc(N)c2C#N)ccc1O | 6.9* | 65.0 | . | 41.1
COc1ccc(C2C(=O)N(CCc3ccccc3)CC(=O)N2C2CCCCC2)cc1 (centres undefined) | 62.7 | 89.1 | . | 89.5
NS(=O)(=O)c1cc2c(cc1Cl)NC=NS2(=O)=O | 99.9 | 99.0 | . | 103.4
O=C(CSc1nnc(COc2ccc(Cl)cc2)o1)N1c2ccccc2CCc2ccccc21 | 9.1* | 61.5 | . | 92.5
C=CCc1c(C)c(C#N)c2nc3ccccc3n2c1NCCN(C)C | 33.0* | 96.4 | 5.6 | 99.0
O=C(COc1ccccc1CNCc1ccccc1)Nc1ccccc1 | 53.6 | 78.2 | . | 82.6
O=C(Cn1nnc(-c2ccccc2)n1)NCc1ccco1 | 106.6 | 99.0 | . | 102.5
CCn1cc(C(=O)NCc2ccco2)c(=O)c2cc(S(=O)(=O)N3CC(C)CC(C)C3)ccc21 (centres undefined) | 67.6 | 65.7 | 19.5 | 22.1*
COc1ccc(CNC(=O)C2COc3ccccc3O2)c(OC)c1 (centres undefined) | 90.7 | 104.0 | 6.0 | 97.4
c1ccc(-c2oc3ncnc(NCCN4CCOCC4)c3c2-c2ccccc2)cc1 | 36.5* | 83.9 | 6.4 | 59.5
Cc1c(CCOC(=O)CC23CC4CC(CC(C4)C2)C3)sc[n+]1CC(=O)c1ccc(Br)cc1 | 1.3* | 26.4* | . | 2.2*
Fc1cccc2sc(Nc3nnc(-c4ccccc4)o3)nc12 | 56.8 | 55.8 | -0.3 | 6.8*
O=C(CNS(=O)(=O)c1cccs1)N1CCc2ccccc2C1 | 96.8 | 100.9 | 10.0 | 105.7
COc1ccc(C2(O)CC3CCC(C2)N3c2nc(C)cc(C)c2C#N)cc1 (centres undefined) | 31.4* | 92.6 | 18.0 | 90.1
COC(=O)c1cccc(Cn2nnc3ccccc3c2=O)c1 | 94.1 | . | -1.5 | 94.3
CC1(C)Cc2nc3oc4c(NCc5ccccc5)ncnc4c3cc2CO1 | 75.9 | 92.1 | 3.6 | 69.0
Cc1ccc(O)c(-c2cc(C(=O)Nc3ccc(S(=O)(=O)N4CC(C)OC(C)C4)cc3)[nH]n2)c1 (centres undefined) | 17.3* | 89.2 | 8.8 | 77.0
SMILES | H69AR inhibit | Fibroblast inh | Jurkat tox 60K | HUVEC inhibit
COc1cc2c(cc1OC)C1(NCC2)C(=O)Nc2ccccc21 (centres undefined) | 108.4 | 56.1 | -3.1 | 83.0
COCCNC(=O)C(c1ccc(C)o1)N(C(=O)c1snc(C(N)=O)c1N)c1cc(C)cc(C)c1 (centres undefined) | 70.4 | 97.2 | -3.8 | 91.2
COC(=O)CSC1=C(C#N)C(c2ccsc2)CC(=O)N1 (centres undefined) | 37.9* | 93.2 | . | 68.9
CCCc1nc(SCC(=O)N2CCC(Cc3ccccc3)CC2)c2c(=O)n(C)c(=O)n(C)c2n1 | 41.6 | 105.4 | -4.9 | 3.2*
COC(=O)c1ccc(Oc2nc(C)cc(Oc3ccccc3)n2)cc1 | . | . | -13.6 | .
Cc1nn(-c2cc(N3CCCC3)ccc2[N+](=O)[O-])c(=O)c2ccccc12 | 32.9* | 103.5 | . | 83.2
COc1ccc(-c2cc(N)n(S(=O)(=O)c3c(F)c(F)c(F)c(F)c3F)n2)cc1OC | 1.4* | 2.6* | 88.2* | 2.2*
Cc1cc(C)c2oc(-c3ccc(Cl)c(NC(=O)c4ccc(C#N)cc4F)c3)nc2c1 | 21.6* | 20.3* | -3.0 | 57.0
Clc1ccc(OCc2nnc3n2N=C(c2ccc4c(c2)OCCO4)CS3)c(Cl)c1 | 37.9* | 87.5 | 3.4 | 77.4
Cc1ccc(-c2nc3cnccn3c2Nc2ccc3c(c2)OCO3)cc1 | 25.3* | 91.6 | . | 77.5
C#CCN1C(=O)C(O)(CC(=O)c2cccc(OC)c2)c2ccccc21 (centres undefined) | 19.9* | 101.6 | 2.5 | 92.9
